We go through 4 molecules from ChEMBL document CHEMBL4033612, “The Bibenzyl Canniprene Inhibits the Production of Pro-Inflammatory Eicosanoids and Selectively Accumulates in Some Cannabis sativa Strains” (J Nat Prod, 2017).

The source made the active and inactive calls. No cut-off for these calls is given here.

For assay [1], the target named is T1, Polyunsaturated fatty acid 5-lipoxygenase (Homo sapiens, UniProt P09917).
T1 sequence (P09917 whole entry): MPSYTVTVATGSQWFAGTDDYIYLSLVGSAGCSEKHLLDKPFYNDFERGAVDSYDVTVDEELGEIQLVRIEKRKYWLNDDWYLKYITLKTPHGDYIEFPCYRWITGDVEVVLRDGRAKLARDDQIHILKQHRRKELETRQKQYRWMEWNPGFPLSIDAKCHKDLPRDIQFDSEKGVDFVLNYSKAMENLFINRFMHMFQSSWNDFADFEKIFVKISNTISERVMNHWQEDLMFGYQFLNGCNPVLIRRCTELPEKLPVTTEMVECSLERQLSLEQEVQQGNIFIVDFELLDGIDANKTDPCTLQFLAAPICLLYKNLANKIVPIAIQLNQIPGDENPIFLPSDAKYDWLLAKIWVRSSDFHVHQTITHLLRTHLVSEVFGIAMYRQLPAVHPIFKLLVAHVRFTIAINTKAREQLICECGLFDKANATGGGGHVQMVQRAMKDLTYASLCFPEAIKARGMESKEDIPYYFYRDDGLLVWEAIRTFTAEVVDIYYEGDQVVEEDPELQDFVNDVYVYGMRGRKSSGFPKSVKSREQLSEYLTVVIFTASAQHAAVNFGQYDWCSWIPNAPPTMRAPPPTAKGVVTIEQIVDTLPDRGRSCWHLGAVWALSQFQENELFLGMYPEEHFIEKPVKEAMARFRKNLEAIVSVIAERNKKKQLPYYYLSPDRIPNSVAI
As to the kind of experiment: (§1) Inhibition of human recombinant 5-lipoxygenase expressed in Escherichia coli MV1190 pre-incubated for 10 mins before arachidonic acid substrate addition and measured after 10 mins by RP-HPLC method. In short, it runs like this:
(§2)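 5-LO expressed at 27 °C in transformed E. coli, lysed, sonicated, spun at 40000g; supernatant partially purified on ATP-agarose and used at once. Enzyme diluted in ice-cold PBS with 1 mM EDTA and 1 mM ATP, preincubated with compound 10 min at 4 °C, warmed 30 s at 37 °C. Reaction started with 2 mM CaCl2 plus 20 μM AA, 10 min at 37 °C, stopped with methanol. Products analysed by RP-HPLC. IC50 by linear interpolation around 50% activity.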

The target in assay [2] is T2, Prostaglandin E synthase (Homo sapiens, UniProt O14684).
T2 sequence (O14684 whole entry): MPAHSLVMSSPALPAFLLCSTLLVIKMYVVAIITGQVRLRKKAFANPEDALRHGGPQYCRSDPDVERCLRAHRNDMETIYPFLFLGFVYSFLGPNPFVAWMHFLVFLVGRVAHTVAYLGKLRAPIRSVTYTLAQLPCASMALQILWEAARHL
The experiment in a line: (§3) Inhibition of mPGES-1 in interleukin-1 beta-stimulated human A549 cells microsomal membranes assessed as reduction in conversion of PGH2 to PGE2 pre-incubated for 15 mins followed by PGH2 substrate addition measured after 1 min by RP-HPLC method. The assay is classed as cell-based. In short, it runs like this: (§4)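 A549 cells treated with 1 ng/mL IL-1β for 48 h, sonicated, and microsomes isolated at 174000g. Membranes were diluted in 0.1 M potassium phosphate pH 7.4 with 2.5 mM glutathione and given compound or vehicle for 15 min at 4 °C. PGH2 was added and the reaction ran 1 min at 4 °C, then was stopped with FeCl2/citric acid containing 11β-PGE2 internal standard. PGE2 was taken by SPE and measured by RP-HPLC. IC50 by linear interpolation.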

Assay [3] deals with T3, Polyunsaturated fatty acid 5-lipoxygenase (Homo sapiens) (UniProt P09917).
T3 sequence (whole entry): T1 sequence (P09917 whole entry)
Described as §1. In short, it runs like this: as §2

The target of assay [4] is T4, Prostaglandin E synthase (Homo sapiens) (UniProt O14684).
T4 sequence (whole entry): T2 sequence (O14684 whole entry)
The assay is described as §3. It is filed as cell-based. In short, it runs like this:
as §4

In assay [5] the target is T4, Prostaglandin E synthase (Homo sapiens). As to the kind of experiment: Inhibition of mPGES-1 in interleukin-1 beta-stimulated human A549 cells microsomal membranes up to 10 uM assessed as reduction in conversion of PGH2 to PGE2 pre-incubated for 15 mins followed by PGH2 substrate addition measured after 1 min by RP-HPLC method. The assay is classed as cell-based. In short, it runs like this:
as §4

For assay [6], the target named is T3, Polyunsaturated fatty acid 5-lipoxygenase (Homo sapiens). The experiment in a line: Inhibition of human recombinant 5-lipoxygenase expressed in Escherichia coli MV1190 up to 10 uM pre-incubated for 10 mins before arachidonic acid substrate addition and measured after 10 mins by RP-HPLC method. The procedure, abridged: as §2

In general, IC50 refers to the point on the concentration scale where inhibition reaches its midpoint. Regarding `COc1cc(-c2cc(=O)c3c(O)c(C/C=C(\C)CCC=C(C)C)c(O)cc3o2)ccc1O`, the IC50 in assay [1] is 1.3 µM; in assay [2], 1.8 µM.

Turning to `COc1cc(O)cc(CCc2ccc(OC)c(O)c2CC=C(C)C)c1`, the inhibition entry in assay [3] and in assay [4] was “Dose-dependent effect” each time. For the same molecule, the figures for the IC50 in assay [1] and in assay [2] were 0.4 µM and 10 µM, respectively.

Turning to `COc1cc(O)c2c(c1)CCC21C=CC(=O)CC1` (stereo not given), the half-maximal inhibitory concentration (IC50) in assay [1] stood at 9.3 µM. The inhibition result in assay [5] is “inactive”.

Regarding `COc1cc(O)c2c(c1)CCC21CCC(O)CC1` (stereo not given), the inhibition entry in assay [6] and in assay [5] was “inactive” throughout.
